Compound activity as filed in PubChem.
The list is not random: actives were taken first. Their share in the collection is about 4.5%.
GPR7 antag = blocks human GPR7 receptor signaling; P48145; GPR7-expressing cells, fluorescence antagonist assay; inhibition, % at 4.4 µM; 290,000 tested, 1.1% active; in the data active means inhibition above about 16%, passing the limit was not always enough;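 further: cells stimulated with the agonist NPW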
Target sequence (P48145 whole entry, looked up): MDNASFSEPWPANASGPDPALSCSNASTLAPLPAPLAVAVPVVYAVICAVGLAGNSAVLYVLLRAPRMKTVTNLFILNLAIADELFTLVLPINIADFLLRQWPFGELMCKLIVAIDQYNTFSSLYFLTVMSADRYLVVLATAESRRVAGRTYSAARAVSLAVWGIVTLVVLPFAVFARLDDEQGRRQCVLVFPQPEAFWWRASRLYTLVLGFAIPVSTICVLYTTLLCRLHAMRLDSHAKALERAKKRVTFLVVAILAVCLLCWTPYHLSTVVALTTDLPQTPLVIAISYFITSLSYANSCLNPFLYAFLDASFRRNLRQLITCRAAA
OX1R antag-1 = antagonists of human orexin 1 receptor. O43613. CHO/OX1R cells, Fluo-8 calcium fluorescence, orexin A. inhibition, % at 5 µM. 330,000 tested, 0.43% active;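 active means inhibition above its plate's threshold, mean inhibition of all tested compounds on the plate plus 3 SD, cut at about 37% in these data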
OX1R antag-2 = OX1R (human) antagonism | OX1R-expressing cells, FRET antagonist read-out | AID 485270 | 330,000 tested, 1.8% active | O43613 | inhibition, % at 6.6 µM; in the data active means inhibition mostly above about 38%, no sharp cut-off; inactive means mostly below about 40%
TAAR1 antag = human TAAR1 antagonism | inhibition, % at 3 µM | 360,000 tested, 1.5% active | CHO RD-HGA16 TAAR1, Fluo-8 calcium fluorescence, antagonist | AID 624466;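 active means inhibition above a per-plate cutoff, the mean inhibition of test compounds on that plate plus 3 SD, cut at about 49% in these data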
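Test system – hTAAR1-expressing CHO RD-HGA16 cells, Gα16-coupled · Also added – β-PEA at EC80 concentration, post-compound challenge · Compound – 3 µM, single point · Incubation – dye loading 75 min at 37 °C, then 30 min room temperature · Measured by – Fluo-8 intracellular calcium dye fluorescence, real-time kinetic reads · Benchmarks – vehicle and agonist controls · Replicates – singlicate, one well per test compound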
CHO parental Ca = counter-screen: ATP calcium response change in parental CHO cells; AID 463079; 330,000 tested, 0.63% active; inhibition, % at 5.6 µM; parental CHO-K1, ATP-induced calcium, Fluo-8 fluorescence;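 active means inhibition above that plate's mean sample inhibition plus 3 SD, cut at about 26% in these data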
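Material – parental CHO cells · Reagent – ATP stimulus · Compound – single nominal dose of 5.6 µM per compound · Detection – Fluo-8 fluorescence · Read-out basis – percent inhibition of calcium signal · Controls – ATP-challenged DMSO wells low, unchallenged DMSO wells high · Repeats – no replicates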
TAAR1 ag = human TAAR1 agonism | Q96RJ0 | activation, % at 3 µM | 360,000 tested, 0.99% active | CHO RD-HGA16 TAAR1, Fluo-8 calcium fluorescence; vehicle wells 0%, saturating PEA agonist 100%;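 active means activation above the mean activation of all test compounds in the run plus 3 SD, cut at about 38% in these data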
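System: CHO-derived RD-HGA16 cells with stable Gα16 and human TAAR1. Times: 17-24 h plating, Fluo-8 75 min 37 °C, 30 min RT. Measured by: calcium-sensitive Fluo-8 signal, excitation 470-495, emission 515-575 nm. Read-out basis: % activation relative to PEA EC100 response. Control set: DMSO and PEA EC100. Repeats: no replicates (n 1).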
GPR7 antag cf = confirmation of human GPR7 antagonists | shares compounds with GPR7 antag | GPR7-expressing cells, calcium fluorescence antagonist mode | inhibition, % at 4.4 µM | 2,400 tested, 52% active | AID 1952; in the data active means inhibition above about 24%;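 further: stimulated with the GPR7 agonist NPW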
MCHR1 antagonist = counter-screen for GPR7 antagonists: antagonists of human MCHR1; MCHR1-expressing cells, fluorescence antagonist assay; 2,400 tested, 62% active; AID 2148; shares compounds with GPR7 antag; inhibition, % at 4.4 µM; in the data active means inhibition above about 22%
Hits are given with their value; n = inactive; x = no result given.

SMILES	GPR7 antag	OX1R antag-1	OX1R antag-2	TAAR1 antag	CHO parental Ca	TAAR1 ag	GPR7 antag cf	MCHR1 antagonist
CCc1ccccc1NC(=O)CSc1nc2ccccc2nc1N1CCOCC1	26	n	n	n	n	n	34	31
CCN(CC)S(=O)(=O)c1ccc(NC(=O)Nc2cccc(C(F)(F)F)c2)cc1	27.1	n	n	n	34.9	n	41.1	56.6
COc1cccc(/C=N/Nc2ncnc(N)c2[N+](=O)[O-])c1OC	n	n	n	x	n	x	x	x
COCCC(=O)N1CCC(Oc2ccc(C(=O)NCCn3cccn3)cc2)CC1	n	n	n	n	n	n	x	x
COC(=O)c1ccc(CSc2nnc(Nc3cccc(OC)c3)s2)o1	46	n	n	n	n	n	n	48
Cn1nc(C(F)(F)F)c(-c2ccc(F)cc2)c1NC(=O)c1ccco1	n	n	n	n	n	n	x	x
Cc1nn(-c2ccccc2)c(Cl)c1/C=C(\C#N)C(=O)NC(C)C	n	n	n	n	n	n	x	x
O=C(NCc1ccco1)c1cc([N+](=O)[O-])ccc1Cl	n	n	n	n	n	n	x	x
COc1cc(-c2cc(=O)c3ccc(O)cc3o2)cc(OC)c1OC	x	x	x	n	x	n	x	x
CC(O)CSc1nc2c(c(=O)[nH]c(=O)n2C)n1Cc1ccccc1 (stereo unspecified)	n	n	n	n	n	n	x	x
CCS(=O)(=O)c1ncc(Cl)c(C(=O)Nc2ccc(S(=O)(=O)N(C)c3ccccc3)cc2)n1	61	51	46	56	52	n	96	98
CS(=O)(=O)c1sc(C#N)c2c1C(=O)CC(c1ccccc1)C2 (stereo unspecified)	75	92	46	73	53	n	97	94
Cc1cccc(OCC(O)Cn2c(=N)n(Cc3ccccc3)c3ccccc32)c1 (stereo unspecified)	31	n	n	n	n	n	36	69
CC1CN(Cc2ccccc2)C(C)CC1O (stereo unspecified)	n	n	n	n	n	n	x	x
CC(C)C(c1nnnn1Cc1ccc(F)cc1)N1CCN(Cc2ccc3c(c2)OCO3)CC1 (stereo unspecified)	27	n	n	n	n	n	n	25
Cc1ccc(CSCCNC(=O)CSCc2ccc([N+](=O)[O-])cc2)cc1	27	n	n	n	n	n	49	45
CN1CCN(C2=CC3=CC(=C(C#N)C#N)CCC3CC2)CC1 (stereo unspecified)	58.9	x	x	x	x	x	76.5	89.9
COc1cccc(C2=NOC(C(=O)NC(C)C)C2)c1 (stereo unspecified)	26	n	n	n	n	n	n	n
O=C(Nc1cccnc1)c1cc(-c2ccccc2O)on1	39	n	n	n	n	n	40	43
CS(=O)(=O)c1ncc(Cl)c(C(=O)Nc2ccc(OC(F)F)cc2)n1	51	n	53	x	n	x	88	94
Cc1ccc(SCc2nc3ncccn3c2Br)cc1	n	n	n	n	n	n	x	x
CC(NCCCOc1cccc2ccccc12)c1ccccc1 (stereo unspecified)	24.6	n	n	n	n	44.9	56.5	49.8
O=C(c1ccc2nsnc2c1)N1CCN(c2ccc([N+](=O)[O-])cc2)CC1	n	n	n	n	n	n	x	x
Cc1ccc(S(=O)(=O)NCCc2ccccc2)cc1	n	n	n	n	n	n	x	x
Cc1c(Nc2cc(Cl)c3nonc3c2[N+](=O)[O-])c(=O)n(-c2ccccc2)n1C	n	x	x	n	x	n	x	x
Cc1onc(-c2ccccc2)c1C(=O)Nc1nnc(C(C)C)s1	n	n	n	n	n	n	x	x
CCC(=O)N1CCCC1(C)C(=O)Nc1ccc(C)c(C)c1 (stereo unspecified)	x	x	x	n	x	n	x	x
CCCN(CCO)C1CCN(CCc2ccccc2)CC1	n	n	n	n	n	n	x	x
O=C(CC(c1ccccc1)c1ccccc1)Nc1ccc(O)cc1	n	n	n	n	n	n	x	x
